Results pooled from the literature.
Each line is one published result; the experiments were not run side by side.

COc1cccc2c(N3CCC(CCP(=O)(O)O)CC3)ncnc12 gave an AUC(0-inf) of 751 ng·h/mL (female C57BL/6 mouse, brain; subcutaneous, 50 mg/kg).
The AUC(0-inf) of CCOC(=O)C1=C(CN2CCC[C@@H]2C(=O)Nc2ccc(B(O)O)cc2)NC(c2nccs2)=N[C@H]1c1ccc(F)cc1Br is reported as 723 ng·h/mL (CD-1 mouse, plasma; intravenous, 2 mg/kg).
With OCc1nc2ccc(NCc3ccc(C(F)(F)F)cc3)cc2[nH]1 the AUC(0-inf) was 2730 ng·h/mL (male BALB/c mouse, plasma; oral, 10 mg/kg).
For CN(C)C(=O)c1cc2cnc(Nc3ccc(-c4ccc5c(=O)cc(N6CCOCC6)oc5c4)cc3)nc2n1C1CCCC1.Cl, the AUC(0-inf) was 2790 ng·h/mL (BALB/c mouse, plasma; intravenous, 2 mg/kg).
The AUC(0-t) of NCc1ccc(-c2nn(Cc3ccccc3)c3ccccc23)o1 is reported as 1310 ng·h/mL (male CD-1 mouse, plasma; intravenous, 5 mg/kg).
With Cc1ccc(CCC(=O)Nc2nnc(S(N)(=O)=O)s2)cc1 the AUC was 12.5 µM·h (male BALB/c mouse, plasma; oral, 20 mg/kg).
With CC(C)[C@@H](CS(=O)(=O)C(C)C)N1C(=O)[C@@](C)(CC(=O)O)C[C@H](c2cccc(Cl)c2)[C@H]1c1ccc(Cl)cc1 the AUC(0-inf) was 172 ng·h/mL (FVB mouse, brain; intravenous, 20 mg/kg, single dose).
The AUC(0-inf) of Cc1nc2ccc(OCc3ccc(C(F)(F)F)cc3)cc2[nH]1 is reported as 13200 ng·h/mL (male BALB/c mouse, plasma; oral, 10 mg/kg).
With COCC(=O)N1CCc2[nH]c3c(Cl)c(Cl)ccc3c2[C@@H]1C the AUC(0-inf) was 3.28 µM·h (C57BL/6 mouse, blood; intravenous, 1 mg/kg).
C[C@@H]1COCCN1c1cc(=O)n2c(n1)N(Cc1cncc(Cl)c1)[C@H](C(F)(F)F)CC2 gave an AUC(0-inf) of 3280 ng·h/mL (C57BL/6 mouse, plasma; intraperitoneal, 10 mg/kg, single dose).
For NCc1cc2c(cc1F)C(=O)N(C1CCC(=O)NC1=O)C2 (centres unmarked), the AUC(0-inf) was 149 ng·h/mL (male CD-1 mouse, plasma; intravenous, 1 mg/kg).
For CCOC(=O)c1c(NC(=O)CNC(C)C)sc2c1CCCCC2, the AUC(0-inf) was 19300 ng·h/mL (male mouse, plasma; intraperitoneal, 100 mg/kg, single dose).
The AUC(0-inf) of O=C1CCC(N2Cc3cc(C4CCN(Cc5ccccc5)CC4)ccc3C2=O)C(=O)N1 (centres unmarked) is reported as 603 ng·h/mL (male CD-1 mouse, plasma; oral, 3 mg/kg).
The AUC of CCn1c(=O)c(-c2cc(NC(=O)Nc3ccccc3)c(F)cc2Br)cc2cnc(NC)cc21 is reported as 2310 ng·h/mL (male mouse, plasma; oral, 15 mg/kg, single dose).
